An excerpt weighted towards active compounds, which were near 5.7% of everything screened.
T cruzi inh = T. cruzi replication inhibition; AID 1885; 300,000 tested, 1.4% active; inhibition, % (no concentration beside the values); T. cruzi beta-gal in NIH3T3, luminescence, 90 h;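 active = mean inhibition across valid replicates above about 55%, limit read from the data; inconclusive = mean below that limit but half or more replicates reach it; inactive = mean below it, under half of replicates reach it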;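 note: signal also drops with host cell toxicity which is not excluded here; higher percent means less beta-gal luminescence so fewer parasites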
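System: NIH/3T3 fibroblasts plus reporter T. cruzi. Medium: DMEM plus 2% FBS. Probe or stimulus: 5000 reporter trypomastigotes per well. Compound: single 50 nL compound addition per well in DMSO. Incubation: co-culture of at least 90 h after 3 h attachment. Detection: GalScreen β-gal luminescence, detergent lysis, 60 min. Evaluation: parasite load inhibition, %.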
Calb FLC = affects C. albicans growth with fluconazole | C. albicans CaCi-2 + fluconazole, Alamar Blue growth, 48 h | growth inhibition, % (no concentration beside the values) | AID 1979 | 300,000 tested, 0.57% active;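 active = growth inhibition above about 58% in most replicates, limit read from the data, passing the limit was not always enough; inconclusive = exactly half the replicates above a set limit; inactive = most replicates below a set limit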;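 note: all wells also contain fluconazole at 8 µg/ml as a sub-toxic cotreatment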
Mdm2-MdmX inh = inhibitors of human Mdm2/MdmX interaction | SaOS-2 split-luciferase Mdm2/MdmX complementation, luminescence | inhibition, % at 8 µM | 330,000 tested, 3% active | O15151+Q00987;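 active = inhibition of at least 50% at 8 µM in the primary screen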
Target sequence (O15151 whole entry, looked up): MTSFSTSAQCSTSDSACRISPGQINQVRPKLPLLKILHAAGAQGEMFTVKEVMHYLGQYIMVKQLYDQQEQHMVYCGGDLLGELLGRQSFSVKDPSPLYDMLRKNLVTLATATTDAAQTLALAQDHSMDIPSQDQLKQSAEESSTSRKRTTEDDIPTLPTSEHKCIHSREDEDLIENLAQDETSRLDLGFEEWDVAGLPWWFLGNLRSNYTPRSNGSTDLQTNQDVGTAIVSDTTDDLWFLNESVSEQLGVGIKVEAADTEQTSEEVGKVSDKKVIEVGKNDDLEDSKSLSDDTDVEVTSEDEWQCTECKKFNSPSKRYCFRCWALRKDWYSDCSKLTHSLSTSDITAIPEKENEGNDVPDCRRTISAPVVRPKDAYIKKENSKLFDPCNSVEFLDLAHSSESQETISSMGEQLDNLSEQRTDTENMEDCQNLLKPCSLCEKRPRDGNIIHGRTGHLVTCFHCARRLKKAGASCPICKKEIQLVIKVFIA
Target sequence (Q00987 whole entry, looked up): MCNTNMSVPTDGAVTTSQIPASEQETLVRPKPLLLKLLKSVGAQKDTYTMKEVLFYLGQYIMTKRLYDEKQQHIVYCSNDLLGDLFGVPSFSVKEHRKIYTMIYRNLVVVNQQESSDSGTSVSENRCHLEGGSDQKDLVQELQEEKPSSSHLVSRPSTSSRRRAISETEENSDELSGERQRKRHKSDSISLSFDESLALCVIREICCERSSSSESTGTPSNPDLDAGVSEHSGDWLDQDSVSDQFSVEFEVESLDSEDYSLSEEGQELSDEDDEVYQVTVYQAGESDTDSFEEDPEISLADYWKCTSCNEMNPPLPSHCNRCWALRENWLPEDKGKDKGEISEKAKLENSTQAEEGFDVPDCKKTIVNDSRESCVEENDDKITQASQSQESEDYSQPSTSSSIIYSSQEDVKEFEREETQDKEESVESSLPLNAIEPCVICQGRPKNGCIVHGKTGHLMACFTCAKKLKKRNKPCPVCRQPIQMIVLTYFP
CSC inhib = blocks cancer stem cells; cancer stem cell-like cells viability, luminescence; inhibition, % at 7.5 µM; 300,000 tested, 1.1% active; in the data active = inhibition above about 75%; inconclusive = no clear call, values can overlap the other calls; tested in HMLE shEcad cells
Beta cell apopt = beta cell apoptosis inhibition; INS-1E cytokine-induced death, ATP luminescence, 48 h; percent of positive-control rescue, neutral wells zero; protection from apoptosis, % (test concentration not listed); 300,000 tested, 0.8% active; AID 435005;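 active = Every replicate reaches about 75%, or at least half do and their mean reaches it too, limit read from the data; inconclusive = At least half of replicates reach the limit but their mean does not; inactive = Under half of replicates reach the limit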;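 note: higher means more ATP so stronger rescue from cytokine killing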
SKKanGAS inh = inhibitors of SKKanGAS S. pyogenes growth in kanamycin (SK-promoter or general growth effect); BacTiter-Glo, 6 h; inhibition, % at 7.5 µM; 300,000 tested, 1.3% active; AID 1662;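 active = mean replicate score, as percent of positive control median, at least 50; inconclusive = mean below 50 but one replicate at or above 50; inactive = mean and every replicate below 50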;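 note: strain carries kanamycin resistance gene driven by streptokinase promoter and grows in 40 µg/ml kanamycin; loss of luminescence reflects streptokinase promoter inhibition or plain growth inhibition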
Large screens that a line does not name were inactive.

COc1ccc(CCNc2cc(C)nc3c(-c4ccc(Cl)cc4)cnn23)cc1OC	CSC inhib 91.6
O=C(CCNC(=O)c1ccc([N+](=O)[O-])cc1)NC1CCCc2ccccc21 (configuration not stated)	none (no result: T cruzi inh, Calb FLC, CSC inhib, Beta cell apopt, SKKanGAS inh)
COc1cccc2c1oc1c(SCc3nc4ccccc4[nH]3)nc(C)nc12	none (no result: T cruzi inh, Calb FLC, CSC inhib, SKKanGAS inh)
COc1cc(OC)cc(C(=O)Nc2ccc(-c3nc4ccccc4o3)cc2)c1	T cruzi inh 60
COc1ccc(CN(CCC(C)C)S(=O)(=O)c2ccccc2Br)cc1	none (no result: T cruzi inh, Calb FLC, CSC inhib, Beta cell apopt, SKKanGAS inh)
C=CCOc1c(Cl)cc(CNCCCN2CCOCC2)cc1OC	T cruzi inh 56
Cc1nn(Cc2ccccc2Cl)c(C)c1NC(=O)CCCn1nc([N+](=O)[O-])c(Cl)c1C	T cruzi inh 71
Cc1ccc(NC(=O)CSC2=C(C#N)C(c3ccco3)C3=C(CCCC3=O)N2)cc1 (configuration not stated)	none
COc1ccccc1N=Cc1c(C)c(C#N)c2[nH]c3ccccc3n2c1=O	none
COc1ccc2c(c1)CC/C2=N\NC(=O)c1ccccc1	none
CCOc1cccc2sc(N(CCCN(C)C)C(=O)c3ccc(S(=O)(=O)N(C)c4ccccc4)cc3)nc12	T cruzi inh 56 (no result: CSC inhib)
Cc1cc(N2CCOCC2)n2ncc(-c3ccccc3)c2n1	Beta cell apopt 99.9
COc1ccc2c(c1)CCC/C2=N/OC(=O)c1ccccc1OC	none
CCCCCCSc1ccc(-c2nc3ccccn3c2NCCCC)cc1	CSC inhib 86, SKKanGAS inh 51
O=C(COc1cccc(Cl)c1)NNC(=S)Nc1ccccc1	none
CC1CCN(S(=O)(=O)c2cc([N+](=O)[O-])ccc2Cl)CC1	none
COc1ccc(COc2cc(-c3cccc(OC)c3)nc3ccc(NC(=O)c4ccc(N(C)C)cc4)cc23)cc1	CSC inhib 79.9
Nc1nc(Nc2ccccc2)nc(NCc2ccco2)c1[N+](=O)[O-]	none
O=C(Nc1ccccc1Oc1cccnc1)C1CCCN(Cc2ccc(F)cc2)C1 (configuration not stated)	none
CCOC(=O)c1cccc(C2=CC(=O)C[C@H](c3ccc(Cl)cc3)C2)c1	CSC inhib 77 (no result: T cruzi inh, Calb FLC, SKKanGAS inh)
CN(C)S(=O)(=O)c1cccc(NC(=O)c2cnccn2)c1	none
O=C(O)c1ccc(NC2=C(n3nnc4ccccc43)C(=O)c3ccccc3C2=O)cc1	none
N#CC1=C(N)OC2=C(C(=O)CC(c3ccccc3)C2)C1c1cccnc1 (configuration not stated)	T cruzi inh 55
Clc1ccc(CONc2ncnc3nonc23)c(Cl)c1	Calb FLC 76.0 (no result: SKKanGAS inh)
Oc1ccc(-c2cnc(-c3ccc(O)cc3)nc2)cc1	CSC inhib 98.0
CCOc1ccc(C2CC(=O)NC2=O)cc1 (configuration not stated)	none
CCOC(=O)c1c(C)[nH]c(C)c1C(=O)COC(=O)c1ccc([N+](=O)[O-])s1	none (no result: T cruzi inh, Calb FLC, SKKanGAS inh)
CC1=Nc2ccccc2N=C(NC(=O)CN2CCN(c3ccccc3)CC2)C1c1ccccc1 (configuration not stated)	T cruzi inh 62.7
CC1CCc2c(sc(NC(=O)CSc3nc4c(c(C(F)(F)F)n3)CCc3ccccc3-4)c2C(N)=O)C1 (configuration not stated)	none
COc1cccc(-n2c(SCc3cc(=O)oc4cc(O)c(O)cc34)nc3ccccc3c2=O)c1	Calb FLC 106.4, CSC inhib 99.8 (no result: Mdm2-MdmX inh)
Cc1ccccc1OCCCCn1cnc2ccccc21	Beta cell apopt 103 (no result: SKKanGAS inh)
CCOC(=O)c1ccc(NC(=S)Nc2cccc(N)n2)cc1	SKKanGAS inh 58
CC(C)(C)c1cc(CCC(=O)NNC(=O)c2ccco2)cc(C(C)(C)C)c1O	none
O=C(CN1CCCC1c1cccs1)N1CCN(S(=O)(=O)c2ccccc2)CC1 (configuration not stated)	none (no result: T cruzi inh, Calb FLC, CSC inhib, Beta cell apopt, SKKanGAS inh)
COc1ccc(/C=C/c2c([N+](=O)[O-])c(=O)n(C)c(=O)n2C)cc1OC	none
Cc1ccc2oc(-c3ccc(NC(=O)c4cccnc4)cc3)nc2c1	Calb FLC inconclusive, Beta cell apopt 86 (no result: CSC inhib)
COc1ccc(C(=O)NNC(=S)NC(=O)c2cccnc2)cc1	none
O=[N+]([O-])c1ccc(N=Nc2c(Cl)cc(O)cc2Cl)cc1	Calb FLC inconclusive, CSC inhib 110, Beta cell apopt 122, SKKanGAS inh 50 (no result: Mdm2-MdmX inh)
CCCn1c(CC)nc([N+](=O)[O-])c1Sc1ccc(F)cc1	Calb FLC 113
Cc1sc2ncnc(N=Nc3c(O)[nH]c4ccccc34)c2c1C	none
CC(=O)O[C@H]1C[C@@]2(C)[C@@H](C[C@@H](O)[C@H]3[C@@]4(C)CC[C@@H](O)[C@@H](C)C4CC[C@@]32C)/C1=C(\CCC=C(C)C)C(=O)O (some centres not stated)	SKKanGAS inh 73 (no result: Calb FLC, Mdm2-MdmX inh, CSC inhib, Beta cell apopt)
CCCCNc1c(-c2ccc(OC)c(SC3CCCCC3)c2)nc2cnccn12	SKKanGAS inh 104
CC(C)n1cc(/C=N/Nc2ccc(Cl)c(C(=O)O)c2)c2ccccc21	none (no result: CSC inhib, Beta cell apopt)
COc1ccc(NC(=O)CSc2nc3ccccc3nc2N2CCCC2)cc1	none
COc1cnc(-c2ccccn2)nc1Oc1ccccc1Cl	SKKanGAS inh 71
CN(NC1OC(=O)c2ccccc21)c1ccc(C(F)(F)F)cc1[N+](=O)[O-] (configuration not stated)	none
O=C(Nc1ccc(C(=O)NC2CCCCC2)cc1)c1cccnc1	Beta cell apopt 99.9
O=C(CN1C(=O)NC2(CCCCCC2)C1=O)c1ccc(Cl)cc1	none (no result: T cruzi inh, Calb FLC, SKKanGAS inh)
CC1(c2nnc(-c3ccc(F)cc3)o2)CC(c2ccc([N+](=O)[O-])cc2)=NO1 (configuration not stated)	none
O=C(CCN1CCOCC1)c1ccc(Br)cc1	none
Cc1c(Cc2ccccc2)c(=O)oc2cc(O)ccc12	none
CCCC(=O)N1CC(=O)Nc2ccc(C)cc2C1c1ccccc1 (configuration not stated)	none
COC(=O)c1ccc(OC)c(CN2CCCN(Cc3cc(C)ccc3C)S2(=O)=O)c1	T cruzi inh 69
CCCC(=O)N(Cc1cc(=O)[nH]c2ccccc12)c1ccc(OC)cc1	none
COc1ccc(-c2cn(Cc3ccc(C(=O)c4ccccc4)cc3)nn2)cc1	Beta cell apopt 106
CCNC(=S)NNC(=O)c1cc(-c2cccc(OCC)c2)nc2ccccc12	none
CCSc1nnc(NC(=O)c2ccc3ccccc3n2)s1	SKKanGAS inh 82.2
COc1ccc(NS(=O)(=O)c2cccc(NC(=O)c3cnccn3)c2)cc1Br	T cruzi inh 68.2 (no result: Beta cell apopt)
CCn1c(=O)c(C(=O)NNC(=O)c2ccccc2Cl)c(O)c2ccccc21	SKKanGAS inh 58.0 (no result: CSC inhib)
C/C(=N\NC(=O)c1ccccc1NC(=O)c1ccc(Cl)cc1)c1ccncc1	CSC inhib 136, Beta cell apopt 102, SKKanGAS inh 76
C/C(=N\NC(=O)C(=O)Nc1ccc(C)c(Cl)c1)c1ccncc1	none
